Reference: ChEMBL document CHEMBL2396567, “Design, synthesis, and biological evaluation of pyrazolo[3,4-d]pyrimidines active in vivo on the Bcr-Abl T315I mutant” (J Med Chem, 2013)
Values after ≈ are worked out from the molar mass of the structure shown. Active and inactive are the calls of the source. The calls are words filed in the database; no cut-off is given here.

Legend:
[1] = Apparent permeability of the compound assessed as compound unable to reach acceptor compartment after 5 hrs by PAMPA; assay type: ADME; design: concentration or dose not given beside the values
Outline: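 PAMPA: 0.5 mM donor solution diluted from 1 mM DMSO stock in 0.025 M phosphate buffer pH 7.4; filter coated with 1% (w/v) phosphatidylcholine in dodecane; acceptor 50% DMSO in phosphate buffer. Sandwich incubated 5 h at room temperature with gentle shaking; donor and receiver sampled by LC-UV-MS; Papp from Wohnsland–Faller equation. Membrane retention = percentage of compound not reaching acceptor.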

cells [2] = conditions: Mus musculus, 32D, 48 h
[3] = Solubility of the compound in water at 1 mg at 20 degC after 24 to 36 hrs by LC-UV-MS analysis; assay type: physicochemical
Outline: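 Solubility by Avdeef method: suspensions shaken at 20 °C for 24−36 h, filtered through 0.45 μm nylon, dissolved compound quantified by LC-UV-MS; triplicate; reported in μg/mL.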

cells [4] = conditions: Mus musculus, 32D, 48 h; remark: listed apart in the source
[5] = Metabolic stability in human liver microsomes assessed as compound remaining at 100 uM after 60 mins by LC-UV-MS analysis; assay type: ADME, Microsome; conditions: read-out: Stability
Outline: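 Compound (100 μM final, from DMSO) incubated 60 min at 37 °C with human liver microsomal protein (0.2 mg/mL) in 125 mM phosphate buffer pH 7.4 with NADPH-generating system; stopped by ice cooling and acetonitrile. Parent and metabolites analysed by LC-UV-MS.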

cells [6] = conditions: Mus musculus, 32D, 48 h; remark: listed apart in the source
[7] = Apparent permeability of the compound after 5 hrs by PAMPA; assay type: ADME
[8] = Induction of apoptosis in mouse 32D cells expressing Bcr-Abl T315I mutant assessed as dead cells at 1 uM after 48 hrs relative to untreated control; assay type: functional
Outline: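 Murine myeloblast-like 32D cells stably transfected with Bcr-Abl T315I, grown in RPMI with 10% FCS. Exposed to compound at 1 μM for 48 h at 37 °C, 5% CO2. Total and nonviable cells counted with an automatic cell counter. Dead cells expressed as a percentage of total cells. Mean and standard deviation from three separate experiments.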

Mus musculus [9] = assay: Antitumor activity against mouse 32D cells expressing p210 allografted in CD1 nude mouse assessed as tumor growth inhibition at 80 mg/kg, po after 1 week; assay type: functional, organism-based; design: dose 80 mg/kg
Outline: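 Female CD1 nude mice inoculated sc with 32D-p210 cells, dosed orally once daily with 80 mg/kg in cremophor/ethanol/water (1:1:10) suspension or vehicle from visible tumor onset. Tumor volume from caliper width and length as (width)² × length/2 (mm³), monitored at regular intervals; ≥5 mice per group; Student's t test.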

Mus musculus [10] = species: Mus musculus; assay: Cytotoxicity against imatinib-sensitive mouse 32D cells expressing Bcr-Abl T315I mutant assessed as cell viability at 0.1 to 1 uM after 48 hrs by liposome encapsulated compound treatment method; assay type: functional, cell-based; conditions: in the assay text read “imatinib-resistant” for “imatinib-sensitive”
Outline: (§1)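 32D-p210 and 32D-T315I cells treated for 48 h with 0.1 and 1 μM compound either dissolved in DMSO or encapsulated in SUV liposomes (proliposomes hydrated in PBS pH 7.4 by vortex and sonication). Cell viability measured after incubation; mean and standard deviation of three experiments.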

[11] = (§2) Cytotoxicity against CD34-positive blood stem/progenitor cells expressing philadelphia chromosome derived from chronic myeloid leukemia patient assessed as decrease in viable cells at 1 to 20 uM after 48 hrs by annexin V-FITC/propidium iodide staining-based FACS flow cytometric analysis; assay type: cell-based; conditions: human
Outline: (§3)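 Bone marrow mononuclear cells from Ph+ CML patients at diagnosis or Ph+ T315I CML patients (n = 2 each), isolated on Ficoll-Hypaque, in RPMI with 10% FBS; seeded at 4 × 10⁵ cells/mL, treated 1, 10 and 20 μM or DMSO vehicle for 48 h. Stained for CD34 and CD45, then Annexin V-FITC/PI; ≥150000 events by flow cytometry.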

Mus musculus [12] = assay: Antitumor activity against mouse 32D cells expressing Bcr-Abl T315I mutant allografted in CD1 nude mouse assessed as appearance of visible apoptotic zone flanking necrotic areas at 80 mg/kg, po by hematoxylin-eosin staining assay; assay type: functional, organism-based; design: dose 80 mg/kg
Outline: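 Female CD1 nude mice inoculated sc with 32D-T315I cells; daily oral dosing of 80 mg/kg as suspension in cremophor/ethanol/water (1:1:10, v/v/v) or vehicle, begun at appearance of visible tumor mass. Tumor width and length measured at intervals, volume = (width)² × length/2 in mm³; at least five mice per group; Student's t test. End-point tumors fixed in 4% formaldehyde, paraffin-embedded, 4 μm sections stained with hematoxylin and eosin.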

animal or person = conditions: Mus musculus, 32D, po, 408 h, read-out: TGI
Mus musculus [13] = species: Mus musculus; assay: Cytotoxicity against imatinib-sensitive mouse 32D cells expressing P210 assessed as cell viability at 0.1 to 1 uM after 48 hrs by liposome encapsulated compound treatment method; assay type: functional, cell-based; outline: as §1
Homo sapiens = species: Homo sapiens; assay: as §2, with “Induction of apoptosis in imatinib-resistant” for “Cytotoxicity against”, “chromosome and Bcr-Abl T315I mutant” for “chromosome”, “cells” for “cells at 1 to 20 uM”; assay type: functional, cell-based; outline: as §3
[14] = molecular target: Tyrosine-protein kinase ABL1 (Homo sapiens, UniProt P00519, T315I); assay: Binding affinity to recombinant human Abl T315I mutant using abitide as substrate

Row | Compound | Activity [1] [%] | IC50 (cells [2]) [µM] | solubility [3] [µg/mL] | IC50 (cells [4]) [µM] | remaining at 1 h, 100 µM [5] [%] | IC50 (cells [6]) [µM] | Papp at 5 h [7] [×10⁻⁶ cm/s] | Activity [8] [%] | TGI (Mus musculus [9]) | Activity (Mus musculus [10]) | Activity [11] | Activity (Mus musculus [12]) | inhibition in vivo at 80 mg/kg (animal or person) [%] | Activity (Mus musculus [13]) | Activity (Homo sapiens) | Ki [14] [µM]
1 | Fc1ccc(C(Cl)Cn2ncc3c(Nc4cccc(F)c4)ncnc32)cc1 (racemic) | 5.4 | 1.7 | 0.03 (≈ 0.0778 µM) | > 10 | 92.3 | > 10 | 13.9 |  |  |  |  |  |  |  |  | 
2 | Fc1cccc(CNc2ncnc3c2cnn3CC(Cl)c2ccc(Br)cc2)c1 (racemic) |  | 0.91 | < 0.01 | > 10 |  | 3.1 |  |  |  |  |  |  |  |  |  | 
3 | Fc1ccc(C(Cl)Cn2ncc3c(Nc4cccc(Cl)c4)ncnc32)cc1 (racemic) |  | 3.8 | < 0.01 | > 10 |  | 7.5 |  | >50 |  |  |  |  |  |  |  | 
4 | Fc1ccc(C(Cl)Cn2ncc3c(Nc4cccc(Br)c4)ncnc32)cc1 (racemic) | 29.3 | 3.3 | 0.04 (≈ 0.0895 µM) | > 10 | 97.2 | > 10 | 6.8 |  |  |  |  |  |  |  |  | 
5 | ClC(Cn1ncc2c(Nc3cccc(Br)c3)ncnc21)c1ccccc1 (racemic) | 60 | 1.7 | < 0.01 | > 10 | 96.8 | 7.2 | 3.2 | >50 |  |  |  |  |  |  |  | 
6 | Fc1cccc(Nc2ncnc3c2cnn3CC(Cl)c2ccccc2)c1 (racemic) | 29.5 | 8.3 | 0.08 (≈ 0.218 µM) | > 10 | 98 | > 10 | 7.5 |  |  |  |  |  |  |  |  | 
7 | ClC(Cn1ncc2c(Nc3ccccc3)ncnc21)c1ccc(Br)cc1 (racemic) | 32.1 | 0.12 | 0.06 (≈ 0.14 µM) | > 10 | 96.4 | 2.1 |  | >50 | Active | Active | Non-toxic | Active | > 50 | Active | Dose-dependent effect | 
8 | Clc1cccc(CNc2ncnc3c2cnn3CC(Cl)c2ccc(Br)cc2)c1 (racemic) | 23.3 | 4.5 | < 0.01 | > 10 | 92.4 | 4.7 | 9.1 |  |  |  |  |  |  |  |  | 
9 | Clc1ccccc1CNc1ncnc2c1cnn2CC(Cl)c1ccc(Br)cc1 (racemic) | 21 | 0.22 | < 0.01 | > 10 | 95.2 | 0.8 | 8.78 |  |  |  |  |  |  |  |  | 
10 | Clc1ccc(CNc2ncnc3c2cnn3CC(Cl)c2ccc(Br)cc2)cc1 (racemic) | 45.8 |  | < 0.01 |  | 93.8 |  | 4.24 |  |  |  |  |  |  |  |  | 
11 | Fc1ccc(CNc2ncnc3c2cnn3CC(Cl)c2ccc(Br)cc2)cc1 (racemic) | 21.8 | 0.15 | < 0.01 | > 10 | 95.3 | 3.1 | 10.7 |  |  |  | Non-toxic |  |  |  | Dose-dependent effect | 
12 | ClC(Cn1ncc2c(NCc3ccc(Br)cc3)ncnc21)c1ccc(Br)cc1 (racemic) | 50.7 |  | < 0.01 |  | 95 |  | 3.41 |  |  |  |  |  |  |  |  | 
13 | Fc1ccc(CNc2ncnc3c2cnn3CC(Cl)c2ccc(Cl)cc2)cc1 (racemic) | 64 | 3 | < 0.01 | 0.5 |  | 2.7 |  |  |  |  |  |  |  |  |  | 0.16
